Assay results reported in ChEMBL document CHEMBL2046352, “Discovery of novel 5-(ethyl or hydroxymethyl) analogs of 2'-'up' fluoro (or hydroxyl) pyrimidine nucleosides as a new class of Mycobacterium tuberculosis, Mycobacterium bovis and Mycobacterium avium inhibitors” (Bioorg Med Chem, 2012).

Experiments:
[1] = system: Mycobacterium tuberculosis; experiment: Antimycobacterial activity against Mycobacterium bovis BCG assessed as inhibition of microbial growth at 1 ug/ml incubated for 6 days by MABA method; assay type: functional; settings: variant bovis BCG, 144 h, read-out: GI
Method in brief: (§1)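 Microplate alamar blue assay in 7H9GC medium. Compounds dissolved in DMSO at 10 mg/mL (stock), diluted to 100, 50, 25, 10, 5, 1 and 0.5 ug/mL, each in triplicate. Frozen inoculum added at final 2.5 x 10^5 CFU/mL. Bacteria-alone and medium-alone control wells. Read by colour change and fluorescence. % inhibition = (test − M bkg)/(B − M bkg) x 100, mean of two experiments. MIC50 = lowest concentration giving ≥50% inhibition.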

[2] = system: Mycobacterium tuberculosis; experiment: Antimycobacterial activity against Mycobacterium bovis BCG assessed as inhibition of microbial growth at 50 ug/ml incubated for 6 days by MABA method; assay type: functional; settings: variant bovis BCG, 144 h, read-out: GI; method in brief: as §1
[3] = system: Mycobacterium tuberculosis; experiment: Antimycobacterial activity against Mycobacterium bovis BCG assessed as inhibition of microbial growth at 100 ug/ml incubated for 6 days by MABA method; assay type: functional; settings: variant bovis BCG, 144 h, read-out: GI; method in brief: as §1
[4] = system: Mycobacterium tuberculosis; experiment: Antimycobacterial activity against Mycobacterium bovis BCG assessed as inhibition of microbial growth at 0.5 to 100 ug/ml incubated for 6 days by MABA method; assay type: functional, variant bovis BCG; method in brief: as §1
[5] = system: Mycobacterium tuberculosis; experiment: Antimycobacterial activity against Mycobacterium bovis BCG assessed as inhibition of microbial growth incubated for 6 days by MABA method; assay type: functional; settings: variant bovis BCG, 144 h; method in brief: as §1
[6] = system: Mycobacterium tuberculosis; experiment: Antimycobacterial activity against Mycobacterium bovis BCG assessed as inhibition of microbial growth at 10 ug/ml incubated for 6 days by MABA method; assay type: functional; settings: variant bovis BCG, 144 h, read-out: GI; method in brief: as §1
[7] = system: Mycobacterium tuberculosis; experiment: Antimycobacterial activity against Mycobacterium bovis BCG assessed as inhibition of microbial growth at 5 ug/ml incubated for 6 days by MABA method; assay type: functional; settings: variant bovis BCG, 144 h, read-out: GI; method in brief: as §1
[8] = system: Mycobacterium tuberculosis; experiment: Antimycobacterial activity against Mycobacterium bovis BCG assessed as inhibition of microbial growth at 0.5 ug/ml incubated for 6 days by MABA method; assay type: functional; settings: variant bovis BCG, 144 h, read-out: GI; method in brief: as §1

SMILES | inhibition of growth at 50 µg/mL [2] [%] | inhibition of growth at 100 µg/mL [3] [%] | further results
Cc1cn([C@@H]2O[C@H](CO)[C@@H](Br)[C@@H]2O)c(=O)[nH]c1=O | – | – | inhibition of growth at 1 µg/mL [1]: 40%
CCc1cn([C@@H]2O[C@H](COC(C)=O)[C@@H](OC(C)=O)[C@@H]2F)c(=O)[nH]c1=O | 55 | 75 | –
CCc1cn([C@@H]2O[C@H](CO)[C@@H](O)[C@@H]2F)c(=O)[nH]c1=S | 55 | 65 | –
CCc1cn([C@@H]2O[C@H](CO)[C@@H](O)[C@@H]2F)c(=O)nc1N | – | 50 | –
CCc1cn2c(nc1=O)O[C@@H]1[C@H](F)[C@H]2O[C@@H]1CO | 25 | 25 | –
CCc1cn([C@@H]2O[C@H](CO)[C@@H](N=[N+]=[N-])[C@@H]2F)c(=O)[nH]c1=O | – | – | growth inhibition (GI) [4]: 0%
CCc1cn([C@@H]2O[C@H](CO)[C@@H](Br)[C@@H]2F)c(=O)[nH]c1=O | 70 | 80 | MIC50 [5]: 5 µg/mL; inhibition of growth at 10 µg/mL [6]: 60%; inhibition of growth at 5 µg/mL [7]: 50%
CCc1cn([C@@H]2O[C@H](CO)C[C@@H]2F)c(=O)[nH]c1=O | – | 25 | –
O=c1[nH]c(=O)n([C@@H]2O[C@H](CO)[C@@H](O)[C@@H]2O)cc1CO | – | – | growth inhibition (GI) [4]: 0%
O=c1[nH]c(=S)c(CO)cn1[C@@H]1O[C@H](CO)[C@@H](O)[C@@H]1O | 100 | 100 | inhibition of growth at 0.5 µg/mL [8]: 50%; MIC50 [5]: 0.5 µg/mL; inhibition of growth at 10 µg/mL [6]: 90%; inhibition of growth at 5 µg/mL [7]: 75%
COCc1cn([C@@H]2O[C@H](CO)[C@@H](O)[C@@H]2O)c(=O)nc1N | 60 | 80 | inhibition of growth at 10 µg/mL [6]: 50%
CCc1cn([C@H]2O[C@@H](CO)[C@H](O)[C@H]2F)c(=O)[nH]c1=O (single isomer, unassigned) | – | – | growth inhibition (GI) [4]: 0%
CO[C@H]1/C=C/O[C@@]2(C)Oc3c(C)c(O)c4c(O)c(c(/C=N/N5CCN(C)CC5)c(O)c4c3C2=O)NC(=O)/C(C)=C\C=C\[C@H](C)[C@H](O)[C@@H](C)[C@@H](O)[C@@H](C)[C@H](OC(C)=O)[C@@H]1C [RIFAMPIN] | – | – | inhibition of growth at 0.5 µg/mL [8]: 100%
